Screens: PubChem BioAssay, Broad Institute
S100A4 inh HTS – blocks human S100A4 binding to myosin IIA peptide; hit rate 0.14% among 360,000; P26447; S100A4/TAMRA-MyoIIA peptide fluorescence polarization; inhibition, % at 10.7 µM; AID 652163;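 active = mean inhibition of at least 70% across replicates, with every replicate also reaching that level; inconclusive = mean inhibition reaches 70% but some replicates fall short; inactive = mean inhibition below 70%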
Target sequence (P26447 whole entry, looked up): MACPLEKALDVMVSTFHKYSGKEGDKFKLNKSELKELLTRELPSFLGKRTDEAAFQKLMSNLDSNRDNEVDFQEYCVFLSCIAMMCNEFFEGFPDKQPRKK
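Test system: S100A4 monomer protein; Medium: HEPES pH 7.2 with CaCl2, KCl, NaCl, DTT, Triton; Probe or stimulus: TAMRA-labelled myosin IIA heavy-chain peptide probe, 5 nM; Doses: one dose per compound; Times: polarization read 5 min after assay mix addition, stable 5–60 min; Benchmarks: neutral control DMSO, positive control TFP.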
DENV2 CPE – DENV2-induced cell death inhibition | DENV2-infected cells, cytopathic effect rescue, plate reader | CPE inhibition, % at 9.99 µM | hit rate 1.7% among 350,000; in the data active = CPE inhibition above about 20%, passing the limit was not always enough; inconclusive = no clear call, values can overlap the other calls; tested in BHK-21 cells;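 also: 0% = median of neutral control wells and 100% = median of positive control wells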
MLL AF4-AF9 inh – inhibitors of human MLL-AF4/AF9 interaction | P42568 | AlphaScreen, biotin-AF4 peptide binding to FLAG-AF9 | inhibition, % at 10 µM | hit rate 0.47% among 350,000 | AID 651704;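 active = every replicate reaching a set inhibition limit, whatever the replicate mean, cut at about 25% in these data; inconclusive = mean inhibition reaches that limit but some replicates miss it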;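 also: 0% = plate neutral control median and 100% = total signal loss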
Target sequence (P42568 whole entry, looked up): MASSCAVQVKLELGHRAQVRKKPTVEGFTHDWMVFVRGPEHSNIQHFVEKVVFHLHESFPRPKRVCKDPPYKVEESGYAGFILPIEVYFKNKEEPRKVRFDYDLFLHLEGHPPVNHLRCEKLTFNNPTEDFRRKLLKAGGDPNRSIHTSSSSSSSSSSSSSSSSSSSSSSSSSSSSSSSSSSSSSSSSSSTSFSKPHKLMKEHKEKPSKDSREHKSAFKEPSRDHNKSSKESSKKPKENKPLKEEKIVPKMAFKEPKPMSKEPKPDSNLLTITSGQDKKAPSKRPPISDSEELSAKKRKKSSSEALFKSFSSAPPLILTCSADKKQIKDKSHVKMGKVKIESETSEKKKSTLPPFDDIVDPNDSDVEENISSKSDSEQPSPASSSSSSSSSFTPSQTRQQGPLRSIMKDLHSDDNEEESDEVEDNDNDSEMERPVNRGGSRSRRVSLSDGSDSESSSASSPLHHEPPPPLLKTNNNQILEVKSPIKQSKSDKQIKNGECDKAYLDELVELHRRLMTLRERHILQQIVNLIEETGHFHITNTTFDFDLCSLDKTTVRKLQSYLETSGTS
Cneo AK release – causes C. neoformans cell lysis. adenylate kinase release luminescence, 4 h; normalised: neutral wells 0, clomiphene wells 100. lysis activity, % at 15 µM. hit rate 0.2% among 360,000;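 active = mean lysis activity across replicates of at least 80%, whatever share of replicates individually reach that level; inactive = mean lysis activity below 80%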
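Test system: log-phase Cryptococcus neoformans yeast cells. Input: 5 × 10^6 yeast cells/mL. Medium: fresh YPD growth medium. Doses: single dose. Incubation: static 4 h at 37 °C with compound, 1 h detection. Measured by: luminescent adenylate kinase detection reagent. Read-out: signal increase indicating cell lysis. Benchmarks: Clomiphene.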
PfHsp90 yeast 2 – growth inhibition of yeast expressing Plasmodium Hsp90; S. cerevisiae expressing PfHsp90, BacTiter-Glo ATP, 48 h; yeast lacking PDR1 and PDR3 efflux regulators; inhibition, % at 9.4 µM; hit rate 0.32% among 310,000; AID 504621;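 active = every replicate shows inhibition above about 80%, whatever the replicate mean, limit read from the data; inconclusive = mean inhibition reaches the set limit but some replicate falls short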;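 also: 0% = DMSO neutral controls and 100% = 20 µM radicicol positive controls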
Ecoli rRNA inh – inhibitors of bacterial rRNA selective over humanized ribosomes; E. coli WT GFP vs humanized-ribosome RFP mutants, fluorescence, 24 h; active compounds read low; DMSO median 0, no signal -100; GFP signal change (wild-type ribosome), % (no concentration beside the values); hit rate 1.6% among 350,000; AID 720706;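 active = significant combined selectivity score with lowered wild-type GFP, culture density cut under 30%, mutant RFP and density less affected; inactive = any of these conditions unmet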
* marks the source's active call; other numbers are inactive results; ? = inconclusive; · = no result shown; ! = not confirmed by another sample. Most compounds without a hit are left out; they make up all but 3.2% or so of the library.

SMILES | S100A4 inh HTS | DENV2 CPE | MLL AF4-AF9 inh | Cneo AK release | PfHsp90 yeast 2 | Ecoli rRNA inh
COc1ccc2c3c(n(C)c2c1)[C@@H](CO)N(C(=O)C1CCC1)CC31CCN(Cc2cccc(F)c2)CC1 | -31.2 | -2.6 | 29.2* | · | · | 1.3
CC(C)(C)NC(=O)C(c1cccc2ccccc12)n1c(=O)c(-c2ccccc2)nc2ccccc21 (configuration not stated) | 8.5 | 27.1* | · | · | · | ·
CC(C)(C)C(=O)/C(C#N)=C/c1cccs1 | -7.1 | 4.0 | 4.3 | · | 1.6 | 1.3
COc1ccc(S(=O)(=O)N(C)C[C@@H]2OCCCC[C@@H](C)Oc3ccc(NS(=O)(=O)c4ccc(C)cc4)cc3C(=O)N([C@@H](C)CO)C[C@@H]2C)cc1 | -25.0 | -1.6 | -1.0 | 38.0 | · | 0.0
CC(C)NC(=O)Nc1ccc2c(c1)C(=O)N([C@H](C)CO)C[C@H](C)[C@H](CN(C)C(=O)NC(C)C)OCCCC[C@@H](C)O2 | -2.8 | -2.3 | -1.6 | -0.3 | · | 9.6
O=C(c1ccncc1)N1CCCC(N2CCN(c3cccc(C(F)(F)F)c3)CC2)C1 (configuration not stated) | 1.9 | 20.9* | 1.2 | -0.5 | -6.8 | 0.6
COc1cccc(S(=O)(=O)N(C)C[C@H]2Oc3cc(C#CCC(C)C)ccc3S(=O)(=O)N([C@@H](C)CO)C[C@H]2C)c1 | 2.3 | 44.0* | -2.7 | 1.7 | · | 2.7
CCCNC(=O)N(C)C[C@@H]1Oc2cc(-c3ccncc3)ccc2S(=O)(=O)N([C@@H](C)CO)C[C@H]1C | -29.4 | 0.3 | -3.9 | 2.7 | · | 5.6
C[C@@H]1CN([C@@H](C)CO)C(=O)c2cc(C3=CCCCC3)cnc2O[C@H]1CN(C)S(=O)(=O)c1cn(C)cn1 | 3.8 | 6.5 | -3.6 | -0.6 | · | -2.4
O=C(C=Cc1ccccc1O)c1ccccc1O | 0.7 | -9.1 | 2.6 | -16.4 | ? | -72.7
COc1cc(C(=O)NCc2cccc(Cl)c2)ccc1OCC(=O)N1CCOCC1 | -2.9 | 115.0* | -3.2 | · | · | 0.6
CN1CCN(C2=C(NS(=O)(=O)c3ccccc3)C(=O)c3ccccc3C2=O)CC1 | · | · | · | · | -13.3 | ·
COc1ccc(NC(=O)N(C)C[C@@H]2Oc3ccc(NS(=O)(=O)c4ccccc4)cc3CC(=O)N([C@H](C)CO)C[C@H]2C)cc1 | -11.2 | 3.7 | 0.5 | · | · | 1.2
COc1ccc(NC(=O)Nc2ccc3c(c2)C(=O)N([C@@H](C)CO)C[C@H](C)[C@@H](CN(C)S(=O)(=O)c2ccc(Cl)cc2)OCCCC[C@@H](C)O3)cc1 | 5.1 | 19.1 | 1.9 | -17.5 | · | 3.6
CCCNC(=O)N1C[C@H](C)[C@H](OC)CN(C)C(=O)c2ccc(NS(C)(=O)=O)cc2OC[C@H]1C | 18.2 | 14.1 | -4.5 | 0.1 | · | 2.7
CC(C)c1ccc(N2C(=O)C(Cl)=C(N3CCOCC3)C2=O)cc1 | -4.2 | 0.5 | 37.9* | · | 10.0 | 7.0
C[C@@H]1CN([C@H](C)CO)S(=O)(=O)c2ccc(C#C[C@@H](C)O)cc2O[C@@H]1CN(C)C(=O)C1CC1 | 120.8* | -5.9 | -7.6 | 43.7 | · | 2.3
C[C@@H]1CN([C@@H](C)CO)C(=O)CCCn2cc(nn2)CO[C@@H]1CN(C)Cc1ccc(C(=O)O)cc1 | 10.0 | -2.5 | -3.5 | · | · | 2.9
Cc1cc(C(=O)NCC(=O)OCC(=O)Nc2ccc(OC(F)F)cc2)ccc1[N+](=O)[O-] | 0.7 | 2.7 | -44.9 | · | -1.7 | -21.9*
COc1cccc(NC(=O)CN(C)C(=O)Cc2ccc3c(c2)OCCO3)c1 | -2.6 | 41.7* | 3.4 | -1.7 | -9.4 | 7.2
C[C@@H]1CN([C@@H](C)CO)C(=O)c2cc(NC(=O)Nc3ccc4c(c3)OCO4)ccc2O[C@@H](C)CCCCO[C@H]1CN(C)C(=O)C1CCCCC1 | -12.7 | 77.0* | -0.3 | 1.7 | · | -1.6
CN(Cc1ccccc1)C(=O)c1[nH]cnc1C(=O)NCc1ccccc1 | 5.6 | 0.1 | -2.1 | -0.3 | -14.5 | -28.3*
C[C@H]1CN([C@@H](C)CO)C(=O)Cc2cc(NS(=O)(=O)c3ccccc3)ccc2O[C@@H]1CN(C)C(=O)Nc1ccccc1 | 7.4 | 23.2* | -1.3 | -3.9 | · | 4.5
C[C@H](CO)N1C[C@H](C)[C@H](CN(C)C(=O)Nc2ccccc2)Oc2ccc(NS(=O)(=O)c3ccccc3)cc2CC1=O | 4.5 | 33.6* | -2.8 | -1.1 | · | 2.4
O=C(c1ccncc1)N1C[C@@H]2[C@H](c3ccccc31)[C@H](CO)N2C(=O)c1ccccc1F | -0.6 | -6.4 | -2.6 | 54.8 | · | 4.5
SMILES | S100A4 inh HTS | DENV2 CPE | MLL AF4-AF9 inh | Cneo AK release | PfHsp90 yeast 2 | Ecoli rRNA inh
CC(C)CC#Cc1ccc2c(c1)O[C@H](CN(C)C(=O)C1CCC1)[C@@H](C)CN([C@@H](C)CO)S2(=O)=O | 0.8 | -12.7 | 6.4 | 108.7* | · | -14.1
CCCc1cc(=O)oc2cc(OCc3ccc(C(=O)O)cc3)ccc12 | -8.2 | -2.6 | -7.7 | 0.0 | 109.3* | -9.2
COc1ccc(-c2cnc3n2CCCCC3)cc1 | 3.2 | 44.2* | -0.6 | -1.0 | 10.0 | 10.1
C[C@@H]1CN([C@@H](C)CO)C(=O)Cc2cc(NC(=O)Nc3ccc(C(F)(F)F)cc3)ccc2O[C@H]1CN(C)C(=O)Nc1ccc(C(F)(F)F)cc1 | -1.6 | 53.0* | 2.8 | 2.8 | · | 1.3
C[C@H](CO)N1C[C@H](C)[C@@H](CN(C)S(=O)(=O)c2ccc(Cl)cc2)OCCCC[C@H](C)Oc2ccc(NC(=O)Nc3ccc(C(F)(F)F)cc3)cc2C1=O | · | 36.5* | · | -5.0 | · | 2.9
COCC#Cc1cnc2c(c1)C(=O)N([C@H](C)CO)C[C@@H](C)[C@H](CN(C)Cc1ccc(-c3ccccc3)cc1)O2 | · | · | · | · | · | 1.7
O=C(Cc1ccccn1)N[C@H]1CC[C@@H](CCn2cc(-c3cccnc3)nn2)O[C@@H]1CO | 18.9 | -6.7 | 1.0 | -0.7 | · | -0.8
COc1ccc(-c2nc(N3CCN(C)CC3)sc2-c2ccc(OC)cc2)cc1 | 2.2 | -2.3 | 33.6* | 0.4 | -7.0 | -47.1
CC(=O)N1CC(=O)N2[C@@H](CO)[C@@H](c3ccc(C#Cc4cccnc4)cc3)[C@@H]2C1 | 33.1 | 3.6 | -2.0 | · | · | 7.9
CCOCCCNC(=O)C(c1ccc(Cl)cc1)N(Cc1cccs1)C(=O)c1ccccn1 (configuration not stated) | -2.3 | -3.0 | -2.7 | · | · | -23.0*
CCOC(=O)C1CSCCS(=O)(=O)N1Cc1cc(F)ccc1Br (configuration not stated) | 3.5 | ? | -0.5 | · | · | -33.5*
